Measurements: PMC13094344 (ACS chemical neuroscience, 2017)

What was measured:
CB1R [1] = biological target: T1, CB1R (Mus musculus, UniProt P47746); assay: Electrically-evoked contractions of mouse isolated vas deferens
hCB2R = hCB2R (Homo sapiens, UniProt P34972); assay: [3H]CP55,940 binding to CHO-hCB2R membranes; conditions: data not shown
Method in brief: (§1)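 Filtration displacement assay with 0.7 nM [3H]CP55,940 in 50 mM Tris-HCl/50 mM Tris-base, 0.1% BSA, pH 7.4, run 60 min at 37 °C. Membranes were from CHO cells stably expressing hCB2R (50 µg protein) or from mouse whole brain. Test compound was added from 10 mM DMSO stock (0.1% DMSO final). Nonspecific binding used 1 µM unlabelled CP55,940; radioactivity was counted by liquid scintillation.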

CB1R [2] = biological target: T1, CB1R; assay: [3H]CP55,940 binding to mouse brain membranes; conditions: 1 nM – 10 μM
Method in brief: as §1

hCB1R [3] = biological target: T2, hCB1R (Homo sapiens, UniProt P21554); assay: Arrestin2 recruitment to hCB1R-GFP2 by BRET2; type: cell-based; conditions: for Arrestin2 recruitment by the compound alone: 1 nM – 10 μM, HEK293A or Neuro2a cells; for Log(αβ) / α (affinity modulation) / β (efficacy modulation) / τB (modulator efficacy): BRETEff, HEK293A, ± SD; for Log(αβ) / α (affinity modulation) / β (efficacy modulation): CP55,940 as agonist; for τB (modulator efficacy): fraction of the efficacy of CP55,940
T2 sequence (P21554 whole entry): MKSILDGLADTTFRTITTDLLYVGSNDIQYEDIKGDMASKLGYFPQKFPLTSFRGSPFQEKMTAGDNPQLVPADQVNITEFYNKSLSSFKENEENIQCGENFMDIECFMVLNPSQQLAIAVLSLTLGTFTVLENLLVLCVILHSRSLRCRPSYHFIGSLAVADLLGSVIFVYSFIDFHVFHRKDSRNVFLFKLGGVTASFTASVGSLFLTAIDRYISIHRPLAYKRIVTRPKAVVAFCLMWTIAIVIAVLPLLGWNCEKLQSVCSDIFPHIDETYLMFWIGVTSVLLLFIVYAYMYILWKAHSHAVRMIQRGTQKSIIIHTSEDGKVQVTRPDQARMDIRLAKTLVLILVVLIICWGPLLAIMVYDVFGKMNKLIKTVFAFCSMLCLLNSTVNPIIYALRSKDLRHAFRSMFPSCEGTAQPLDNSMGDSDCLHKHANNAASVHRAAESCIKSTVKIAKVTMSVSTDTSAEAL

hCB1R [4] = biological target: T2, hCB1R; assay: cAMP luciferase reporter assay in HEK-CRE cells transfected with hCB1R-GFP2; type: cell-based; conditions: for Log(αβ) / α (affinity modulation) / β (efficacy modulation): CP55,940 as agonist, ± SD; for τB (modulator efficacy): fraction of the efficacy of CP55,940, ± SD
hCB1R [5] = biological target: T2, hCB1R; assay: ERK1/2 phosphorylation, In-cell western; type: cell-based; conditions: 1 nM – 10 μM; HEK293A and Neuro2a cells
hCB1R [6] = biological target: T2, hCB1R; assay: PLCβ3 phosphorylation, In-cell western; type: cell-based; conditions: 1 nM – 10 μM; HEK293A and Neuro2a cells
hCB1R [7] = assay: Induced signaling bias, cAMP inhibition versus arrestin2 recruitment, ΔLog; type: cell-based, human; conditions: CP55,940, 95% CI; for ΔLog(αβ): cAMP versus arrestin2 (BRET2); for Induced Bias: toward inhibition of cAMP production over arrestin2 recruitment
Method in brief: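 Arrestin2 arm: HEK293A cells were transfected with hCB1R-GFP2 and arrestin2-Rluc. Cells were suspended in BRET buffer 48 h later and read by BRET2 (coelenterazine 400a 50 μM; emissions 405/510 nm). cAMP arm: HEK-CRE cells carried hCB1R-GFP2 and were read by luciferase reporter in 10 µM forskolin. CP55,940 1 nM–10 µM ± test compound 1 nM–10 µM, 0.1% DMSO. Data were fit to an allosteric binding plus Black-Leff operational model, with four independent estimates.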

hCB1R [8] = biological target: T2, hCB1R; assay: [3H]CP55,940 binding to CHO-hCB1R membranes; conditions: 10 μM

T1 sequence (P47746 whole entry): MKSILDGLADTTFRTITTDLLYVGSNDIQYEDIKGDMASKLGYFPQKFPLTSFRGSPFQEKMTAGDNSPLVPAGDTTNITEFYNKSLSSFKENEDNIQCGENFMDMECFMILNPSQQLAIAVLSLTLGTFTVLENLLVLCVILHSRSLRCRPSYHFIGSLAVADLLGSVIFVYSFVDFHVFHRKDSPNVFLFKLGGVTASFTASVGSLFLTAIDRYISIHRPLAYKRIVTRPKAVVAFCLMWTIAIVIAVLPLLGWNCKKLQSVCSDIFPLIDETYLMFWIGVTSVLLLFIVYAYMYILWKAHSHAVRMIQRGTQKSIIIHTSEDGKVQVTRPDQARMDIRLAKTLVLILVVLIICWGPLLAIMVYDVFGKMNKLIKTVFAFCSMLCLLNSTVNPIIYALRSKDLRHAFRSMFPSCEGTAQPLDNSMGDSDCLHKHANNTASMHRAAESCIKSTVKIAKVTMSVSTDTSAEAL
Chain of hCB2R (P34972 whole entry): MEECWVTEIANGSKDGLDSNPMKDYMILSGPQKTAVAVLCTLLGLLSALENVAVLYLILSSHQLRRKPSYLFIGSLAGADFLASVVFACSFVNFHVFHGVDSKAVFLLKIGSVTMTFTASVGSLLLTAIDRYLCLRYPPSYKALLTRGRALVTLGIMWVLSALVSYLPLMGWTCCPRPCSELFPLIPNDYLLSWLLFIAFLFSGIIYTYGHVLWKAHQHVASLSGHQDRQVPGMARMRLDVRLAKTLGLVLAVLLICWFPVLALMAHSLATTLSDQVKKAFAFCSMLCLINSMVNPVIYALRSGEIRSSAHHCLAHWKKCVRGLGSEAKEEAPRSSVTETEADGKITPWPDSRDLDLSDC

SMILES | Effect by itself on electrically-evoked contractions (CB1R [1]; 1 nM up to 10 μM, n=6, data not shown) | Effect on AEA-induced inhibition of electrically-evoked contractions (CB1R [1]; 1 μM modulator, AEA 10 and 100 nM) | Increase of [3H]CP55,940 binding to hCB2R (hCB2R; 10 μM) [%] | Effect on [3H]CP55,940 binding to hCB2R (hCB2R; up to 1 μM) | Effect on [3H]CP55,940 binding to mouse brain membranes (CB1R [2]) | Arrestin2 recruitment by the compound alone (hCB1R [3]) | Log(αβ) (hCB1R [3]) | α (affinity modulation) (hCB1R [3]) | β (efficacy modulation) (hCB1R [3]) | τB (modulator efficacy) (hCB1R [3]) | Log(αβ) (hCB1R [4]) | α (affinity modulation) (hCB1R [4]) | β (efficacy modulation) (hCB1R [4]) | τB (modulator efficacy) (hCB1R [4]) | ERK phosphorylation by the compound alone (hCB1R [5]) | PLCβ3 phosphorylation by the compound alone (hCB1R [6]) | ΔLog(αβ) (hCB1R [7]) | Induced Bias (hCB1R [7]) | Effect on [3H]CP55,940 binding (hCB1R [8])
O=[N+]([O-])CC(c1ccccc1)c1c(-c2ccccc2)[nH]c2ccccc12 (centres unmarked) [GAT211] | no statistically significant effect | potentiated | 29 | no effect | enhanced | increased arrestin2 recruitment in a concentration-dependent manner | 1.35 ± 0.04 | 24 ± 2.83 | 0.95 ± 0.06 | 0.15 ± 0.03 | 1.37 ± 0.06 | 21 ± 2 | 1.13 ± 0.19 | 0.19 ± 0.08 | increased | increased | 0.01 (−0.18 – 0.21) | n.s | 
O=[N+]([O-])C[C@H](c1ccccc1)c1c(-c2ccccc2)[nH]c2ccccc12 [GAT228] |  |  |  |  |  | increased arrestin2 recruitment in a concentration-dependent manner | 0.21 ± 0.10 | 2.5 ± 0.58 | 0.68 ± 0.09 | 0.19 ± 0.04 | −0.06 ± 0.36 | 1.08 ± 0.34 | 0.95 ± 0.5 | 0.15 ± 0.06 | increased | increased | −0.27 (−0.40 – −0.09) | 0.54 (0.35 – 0.81) | weak PAM effect
O=[N+]([O-])C[C@@H](c1ccccc1)c1c(-c2ccccc2)[nH]c2ccccc12 [GAT229] |  |  |  |  |  | no effect | 0.97 ± 0.14 | 4.25 ± 1.5 | 2.3 ± 0.38 | 0 | 1.3 ± 0.35 | 2.25 ± 1.26 | 10.75 ± 4.43 | 0 | without effect | without effect | 0.34 (0.14 – 0.54) |  | 
